Assay outcomes from PubChem BioAssay.
SENP8 block-1: blocks the human protease SENP8; Q96LD8; purified SENP8, Z-RLRGG-aminoluciferin cleavage, luminescence; inhibition, % at 10 µM; hit rate 1.2% among 330,000; AID 2540; in the data active means inhibition above about 50%
SENP8 block-2: SENP8 (human) protease inhibition; recombinant SENP8, Nedd8 substrate fluorescence; inhibition, % at 20 µM; hit rate 0.64% among 360,000; AID 602440; in the data active means inhibition mostly above about 40%, no sharp cut-off; inactive means mostly below about 27%
SENP6 block: blocks the human protease SENP6. Recombinant SENP6 catalytic domain, aminoluciferin luminescence. inhibition, % at 10 µM. hit rate 1.8% among 330,000. AID 2599;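 active means inhibition above about 50% at the single tested dose, limit read from the data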;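 further: plate controls were DMSO wells with enzyme for no effect and DMSO wells lacking enzyme for full effect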
UBC13 polyUb: blocks human UBC13 polyubiquitin chain formation | TR-FRET | inhibition, % at 20 µM | hit rate 0.47% among 330,000 | AID 485273; in the data active means inhibition above about 45%, passing the limit was not always enough
Target sequence (P61088 whole entry, looked up): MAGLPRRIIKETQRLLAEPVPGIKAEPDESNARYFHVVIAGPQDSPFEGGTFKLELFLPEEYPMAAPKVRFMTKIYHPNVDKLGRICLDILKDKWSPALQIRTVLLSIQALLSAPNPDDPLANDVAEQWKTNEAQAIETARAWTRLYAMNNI
Apaf-1 inh: blocks human Apaf-1 apoptosome activity; O14727; reconstituted apoptosome caspase-3 activity, DEVD-Rh110 fluorescence; inhibition, % at 20 µM; hit rate 0.71% among 330,000; active means inhibition of at least 40% at 20 µM;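 further: plate controls were DMSO wells for no effect and DEVD-CHO caspase inhibitor wells for full effect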
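Medium: Hepes buffer, pH 7.5 / System: biochemical Apaf-1 apoptosome reconstitution / Measured by: Rh110 fluorescence, excitation 480 nm, emission 540 nm / Times: compound with Apaf-1, dATP, procaspase-3 30 min, then 50 min reaction, room temperature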
SENP7 inh: blocks the human protease SENP7; Q9BQF6; recombinant SENP7, Z-RLRGG-aminoluciferin luminescence, 40 min; inhibition, % at 5 µM; hit rate 1.5% among 330,000; AID 434973;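 active means inhibition above about 50% at the single test dose, limit read from the data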;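 further: plate controls were DMSO with enzyme for no effect and no enzyme buffer wells for full effect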
Target sequence (Q9BQF6 706-1050 limits assumed): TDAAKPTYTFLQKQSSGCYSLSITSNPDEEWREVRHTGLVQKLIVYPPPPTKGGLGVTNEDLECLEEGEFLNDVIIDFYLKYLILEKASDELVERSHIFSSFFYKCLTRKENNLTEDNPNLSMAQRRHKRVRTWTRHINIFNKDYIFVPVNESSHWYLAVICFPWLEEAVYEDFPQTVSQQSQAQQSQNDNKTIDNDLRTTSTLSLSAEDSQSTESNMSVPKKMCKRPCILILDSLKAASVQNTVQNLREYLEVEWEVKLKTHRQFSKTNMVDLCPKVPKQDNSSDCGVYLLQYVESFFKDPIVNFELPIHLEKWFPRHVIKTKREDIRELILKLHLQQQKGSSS
Casp3 counter: counter-screen for UBC13 inhibitors: human caspase-3 inhibition. shares compounds with UBC13 polyUb. Recombinant caspase-3, Caspase-Glo 3/7 luminescence, 60 min. inhibition, % at 20 µM. hit rate 4% among 1,400. AID 488856;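 active means mean inhibition across replicates above about 26%, limit read from the data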;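 further: plate controls were DMSO with caspase-3 for no effect and DMSO wells lacking enzyme for full effect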
UBC13 confirm: human UBC13 polyubiquitin inhibition, confirmed; shares compounds with UBC13 polyUb; inhibition, % at 10 µM; hit rate 68% among 1,400; UBC13 polyubiquitination, TR-FRET, biochemical; in the data active means inhibition above about 45%
* = called active by the depositor; i = inactive; ? = inconclusive; . = no result shown. Sampled rows, rich in hits. Any-hit rate of the full collection: about 3%.

SMILES | SENP8 block-1 | SENP8 block-2 | SENP6 block | UBC13 polyUb | Apaf-1 inh | SENP7 inh | Casp3 counter | UBC13 confirm
CCOc1ccc(NC(=O)Cn2c(=O)n(CCCC(=O)NC3CCN(Cc4ccccc4)CC3)c(=O)c3ccccc32)cc1 | 0 | 5 | 2 | 92* | 13 | 9 | -1 | 97*
COc1ccc(C(CCN2CCCC2)c2c(OC)cc(OC)c3c(-c4ccccc4)cc(=O)oc23)cc1 (centres undefined) | -11 | -174 | -8 | 67* | 26 | 9 | -4 | 37
COC(=O)CCn1nc(-c2ccc(C)cc2)c2ccccc2c1=O | 0 | 16 | 4 | 14 | -5 | -5 | . | .
CC(=O)C1C=CC(C)(C(=O)O)C2C=C(C)C(=O)C(C)(O)C12 (centres undefined) | . | 14 | . | . | . | . | . | .
COc1ccnc2c1c(=O)n(Cc1ccc(Cl)cc1)c(=O)n2C | -2 | -4 | 7 | 71* | 11 | 12 | 0 | ?
Cc1ccc(C(C(=O)NC(C)(C)C)N(Cc2ccccc2)C(=O)c2snc(C(N)=O)c2N)o1 (centres undefined) | -2 | -396 | 4 | 71* | 1 | 1 | 5 | 66*
CCn1c(SCC(=O)NC2CC2)nnc1-c1cccc(OC)c1 | -7 | 7 | 5 | -4 | -6 | -8 | . | .
FC(F)(F)c1cc(CCN2CCNC[C@H]2Cc2cccc3ccccc23)cc(C(F)(F)F)c1 | -36 | -7 | -30 | 96* | 72* | -3 | 2 | 98*
CCCNC(=O)Nc1nc2ccccc2s1 | -6 | 22 | 7 | -14 | 3 | 6 | . | .
Cc1nc(N2CCN(c3ccc(Cl)cc3)CC2)[nH]c(=O)c1C | -3 | 7 | 7 | 2 | -21 | 0 | . | .
CCN(CC)CCC(c1ccc(N(C)C)cc1)c1c(OC)cc(OC)c2c(-c3ccccc3)cc(=O)oc12 (centres undefined) | -9 | 12 | -9 | 50* | 23 | -7 | -2 | 26
O=C(O)c1cc(N2CCCCC2)ccn1 | . | 11 | . | . | . | . | . | .
CC1=CC(=O)c2ccccc2C1=O | 16 | -251 | 1 | -4 | -2 | 3 | . | .
CCC(C)(C)NC(=O)C(c1ccc(C)o1)N(Cc1ccc2c(c1)OCO2)C(=O)c1snc(C(N)=O)c1N (centres undefined) | 7 | -332 | -7 | 78* | 6 | -8 | -3 | 86*
COc1ccc2c(c1)CCC/C2=N/OC(=O)c1ccccc1OC | -3 | 5 | -2 | 1 | 15 | 10 | . | .
CCn1c(O)c(C=NCc2ccccc2)sc1=S | 0 | 5 | 0 | 11 | -10 | 0 | . | .
CNC[C@@H](Cc1ccccc1)NC[C@@H](CC1CCCCC1)NCCCc1ccccc1 | -10 | 29 | -11 | 93* | 23 | -1 | -2 | 76*
COc1ccc(Br)cc1/C=N/Nc1cccc(C(=O)O)c1 | -5 | -40 | 5 | -2 | 7 | 8 | . | .
CCN(CC)C(=O)C(=O)c1cccn1-c1cccc(OC)c1C#N | 2 | 15 | 2 | 3 | -4 | -2 | . | .
O=C(Nc1cccc(Cl)c1Cl)c1csc([C@H]2C[C@H](O)[C@@H](CO)O2)n1 | . | 14 | . | . | . | . | . | .
CC(=O)c1ccc(OCC(O)CN2CCN(CCN3C(=O)c4cccc5cccc(c45)C3=O)CC2)cc1 (centres undefined) | -1 | -1 | 5 | 96* | 4 | -1 | -2 | 103*
CCN1CCN(C(=O)c2cc(-c3ccco3)nc3ccccc23)CC1 | -7 | i | -12 | 52* | 1 | 5 | 4 | 32
O=C(CCc1ccccc1)NNC(=O)c1ccccn1 | 7 | 16 | -10 | 50* | -1 | -4 | 2 | 64*
O=C(Nc1cccc(S(=O)(=O)N2CCOCC2)c1)c1ccc(=O)[nH]c1 | 1 | 3 | -24 | 3 | 0 | 6 | . | .
Cc1ccc(CNC(=O)CCc2nnc3ccc(N4CCC5(CC4)OCCO5)nn23)cc1 | -6 | -9 | 6 | -10 | -3 | 2 | . | .
SMILES | SENP8 block-1 | SENP8 block-2 | SENP6 block | UBC13 polyUb | Apaf-1 inh | SENP7 inh | Casp3 counter | UBC13 confirm
Oc1[nH]c2ccc(Br)cc2c1N=NC(=S)N1CCOCC1 | -8 | 28 | 15 | -52 | -5 | -7 | . | .
CC(C)Cn1cc(C(=O)NCCCN2CCC(C)CC2)c2c3ccccc3n(C)c2c1=O | -4 | -409 | -8 | 76* | -16 | 4 | -4 | 50*
CN(C)CCNc1ncnc2c1sc1nc(-c3ccccc3)c3c(c12)CCCC3 | -11 | -252 | -4 | 62* | 30 | -1 | 2 | 103*
COc1cc(/C=N/N=C(/N)c2nonc2N)cc(Br)c1OCc1ccccc1C | 4 | 21 | 3 | -5 | 7 | 3 | . | .
Cc1onc(-c2ccccc2)c1C(=O)Nc1cccc2nsnc12 | 1 | -409 | 1 | 49* | -4 | -2 | 1 | 45
CC(=O)NC(c1cc(Cl)c2ccccc2c1O)C(C)C (centres undefined) | 4 | -420 | 4 | 81* | 5 | 0 | -4 | 56*
CCn1c2ccccc2c2nc3ccccc3nc21 | 1 | -241 | 15 | 66* | 7 | -7 | 48* | -1
CN1c2ccc(Cl)cc2C(=O)NC1C1CC=CCC1 (centres undefined) | 2 | -352 | -4 | 23 | -11 | 3 | . | .
COc1ccc(C(CNC(=O)c2ccc(-c3nc4ccccc4s3)o2)N2CCCC2)cc1 (centres undefined) | -5 | -417 | -7 | 61* | 26 | -4 | 8 | 53*
CCN1CCN(Cc2ccc(NC(=O)c3ccc(C)c(/C=C/c4cnc(Nc5cc(N6CCNCC6)nc(C)n5)cn4)c3)cc2C(F)(F)F)CC1 | -19 | -347 | -31 | 123* | 32 | -21 | -1 | 116*
S=c1nc[nH]c2c1[nH]c1ccccc12 | 1 | -68 | -10 | 82* | -13 | -1 | 4 | 103*
CCCC(=O)Nc1cccc(C(=O)Nc2ccccc2OCC)c1 | -8 | . | -14 | -6 | 3 | -9 | . | .
Cc1ccc(S(=O)(=O)Nc2ccccc2C(C(=O)OC(C)(C)C)C(=O)OC(C)(C)C)cc1 | . | 6 | . | . | . | . | . | .
